Assay outcomes from PubChem.
A selection: hits, their analogues and other compounds. The true share with any hit is near 2.2%.
PKD1 kinase inh – inhibitors of human PKD1 kinase | inhibition, % (no concentration beside the values) | Q15139 | 200,000 tested, 0.056% active | AID 797 | PKD1 kinase fluorescence polarization assay; in the data active = inhibition above about 50%
Target sequence (Q15139 whole entry, looked up): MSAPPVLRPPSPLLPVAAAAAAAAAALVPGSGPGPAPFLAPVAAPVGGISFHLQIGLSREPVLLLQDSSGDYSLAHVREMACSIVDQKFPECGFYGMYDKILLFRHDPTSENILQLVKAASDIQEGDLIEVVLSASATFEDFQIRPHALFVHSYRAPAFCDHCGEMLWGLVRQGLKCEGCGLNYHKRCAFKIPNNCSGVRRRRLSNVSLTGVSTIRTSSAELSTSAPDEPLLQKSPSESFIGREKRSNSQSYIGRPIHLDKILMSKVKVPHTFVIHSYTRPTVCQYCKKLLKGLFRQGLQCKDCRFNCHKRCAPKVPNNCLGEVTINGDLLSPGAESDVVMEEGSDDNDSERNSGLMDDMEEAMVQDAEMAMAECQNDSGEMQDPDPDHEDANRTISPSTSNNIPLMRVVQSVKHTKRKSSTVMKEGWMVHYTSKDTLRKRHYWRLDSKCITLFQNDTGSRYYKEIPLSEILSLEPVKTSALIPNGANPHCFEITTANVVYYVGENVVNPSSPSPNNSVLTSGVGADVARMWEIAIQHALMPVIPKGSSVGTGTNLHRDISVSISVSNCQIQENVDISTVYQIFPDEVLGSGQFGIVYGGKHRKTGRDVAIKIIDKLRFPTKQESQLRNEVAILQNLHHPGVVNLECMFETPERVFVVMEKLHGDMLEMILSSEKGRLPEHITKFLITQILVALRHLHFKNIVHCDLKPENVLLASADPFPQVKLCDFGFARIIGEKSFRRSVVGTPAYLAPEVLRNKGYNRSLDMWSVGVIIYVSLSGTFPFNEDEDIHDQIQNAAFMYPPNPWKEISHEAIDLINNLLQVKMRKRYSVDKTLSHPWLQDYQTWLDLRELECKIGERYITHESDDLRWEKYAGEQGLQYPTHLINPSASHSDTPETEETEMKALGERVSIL
PPC-1+TRAIL kill – compounds killing PPC-1 cancer cells with TRAIL present (potentiator screen, no TRAIL-free arm); PPC-1 cells + TRAIL, ATPLite viability luminescence; cell killing (% activity), % at 4 µM or 5 µM; 220,000 tested, 0.41% active; AID 1443;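 active = cell killing above 50% in the first pass at 4 µM, then a duplicate retest at 5 µM averaging 50% or more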;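 also: plate controls were cells with TRAIL plus DMSO for no effect and medium-only wells lacking cells for full effect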
FLuc inh counter – counter-screen for luciferase assay inhibitors: firefly luciferase inhibition. inhibition, % at 10 µM. P08659. 200,000 tested, 1.5% active. ATPLite firefly luciferase biochemical luminescence, 10 min;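 active = inhibition above about 50% when tested at 10 µM, limit read from the data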
FLuc act counter – affects firefly luciferase, flagging false hits in luciferase stimulation screens; 200,000 tested, under 10 active; activation factor at 10 µM; ATPlite luciferase biochemical, luminescence, 10 min; 0 = ATP-free wells, 1 = DMSO control; P08659;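 active = luciferase activation factor, scaled between plate controls, of at least 2 with compound at 10 µM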
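test system = cell-free luciferase reagent | medium = PBS as buffer for the ATP substrate | dosing = test compounds dosed from 2 mM stocks in 100% DMSO | incubation = 10 min at ambient temperature | detection = luminescence measurement of luciferase light output | benchmarks = low control with PBS replacing ATP, high control enzyme plus ATP without compound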
TRAIL sens C8 – caspase-8 TRAIL sensitization; AID 624354; inhibition (viability loss, TRAIL sensitization), % at 10 µM; 360,000 tested, 1% active; NB7+C8 cells + TRAIL, ATPlite viability luminescence;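 active = compounds causing at least 50% loss of cell viability in the single-dose screen, relative to plate controls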
Wee1 degr inh – human Wee1 degradation inhibition, primary screen; AID 1321; reporter increase, % at 5 µM; HeLa Luc-Wee1K328M stability, luciferase luminescence; 100% = proteasome inhibitor MG132 effect; P30291; 220,000 tested, 1.2% active;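 active = activation above the mean of all tested compounds plus 3 SD, set per screening run, cut at about 8.8% in these data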;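 also: cells exposed to compound for 20 h before luminescence read; 0% = DMSO alone and 100% = MG132 at 30 µM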
Active calls of the source: *; . = not tested or not shown.

SMILES	PKD1 kinase inh	PPC-1+TRAIL kill	FLuc inh counter	FLuc act counter	TRAIL sens C8	Wee1 degr inh
CC1=NNC(=O)/C1=C\c1cn(-c2ccccc2)nc1-c1ccc(Cl)cc1	-3	2	-9	1.1	87*	4
CCc1ccc(OCc2nc(-c3ccccn3)no2)c(Br)c1	-9	20	55*	0.5	55*	1
O=[N+]([O-])c1ccc2[nH]nc(-c3ccccc3)c2c1	21	24	-6	1.1	1	8.9*
CCC(C)c1ccc(O)c(NC(=S)NC(=O)c2cccs2)c1 (stereo not given)	.	.	.	.	58*	.
CCCCNCc1nc2ccccc2c(=O)[nH]1	0	24	-6	1.1	2	8.9*
CN(C)CCCNC(=O)c1ccc(-c2nc(-c3ccc(Cl)cc3)cs2)cc1	1	5	-6	1.1	90*	3
CC(C)c1ccc(NC2CCCN(C(=O)CCn3cnnn3)C2)cc1 (stereo not given)	.	.	.	.	-22	.
O=C(C#Cc1cccc([N+](=O)[O-])c1)c1ccccc1	1	9	0	1	83*	0
CCn1c(-c2ccccc2)csc1=Nc1ccc(S(=O)(=O)O)cc1	-6	20	54*	0.5	19	0
O=C(Nc1ccc2c(c1)nc1n2CCOC1)c1ccccc1	-1	12	37	0.6	33	4
Cc1cc(NC(=O)Cc2ccccc2)nc2c1c(=O)oc1ccccc12	7	-6	-7	1.1	32	1
Nc1ccc2oc(-c3ccc4nc[nH]c4c3)nc2c1	-4	31	83*	0.2	57*	-1
Cc1ccc(O)c(CP(=O)(c2ccccc2)c2ccccc2)c1	-4	11	-5	1.1	-14	9.4*
Cc1ccc2cc(/C=N/Nc3nc4ccccc4[nH]3)c(Cl)nc2c1	2	0	94*	0.1	87*	0
O=C(O)c1cc2cccc(S(=O)(=O)N3CCCCC3)c2cc1O	.	.	.	.	-5	.
O=C(CN1C(=O)S/C(=C/c2ccc(N3CCOCC3)cc2)C1=O)N1CCOCC1	-13	49	76*	0.2	61*	1
CCOc1ccc(-c2nc(CCl)cs2)cc1	-2	24	70*	0.3	14	0
CC(C)C[C@H](NC(=O)c1nc[nH]c1C(=O)N[C@@H](CCCCNC(=O)OC(C)(C)C)C(=O)OC(C)(C)C)C(=O)OCc1ccccc1	.	.	.	.	63*	.
COc1ccc(OCC(=O)N/N=C(\C)c2ccc(OC)cc2)cc1	-4	10	12	0.9	2	2
COn1c(C)c(C(C)=O)c2c3no[n+]([O-])c3ccc21	-2	-10	-7	1.1	-13	3
O=c1oc(Nc2cccc(F)c2)nc2ccccc12	-12	2	2	1	13	-4
O=C(NNC1=NS(=O)(=O)c2ccccc21)c1ccc(Cl)cc1	0	49	84*	0.2	47	-1
C/C=C(\C)C(=O)OC1[C@H](OC(C)=O)C2(CO)C(CC1(C)C)C1=CCC3C4(C)CCC(O[C@@H]5O[C@H](C(=O)O)[C@@H](O[C@@H]6O[C@H](CO)[C@@H](O)[C@H](O)[C@H]6O)[C@H](O)[C@H]5O[C@H]5O[C@H](CO)[C@@H](O)[C@H](O)[C@H]5O)[C@](C)(CO)C4CCC3(C)[C@]1(C)C[C@H]2O (stereo not given in full)	.	.	.	.	89*	.
COc1ccc(C=O)c(-c2c(CCO)sc3ccccc23)c1	.	.	.	.	1	.
CNC(=S)N=Nc1c(O)[nH]c2ccccc12	1	-14	-5	1	-6	-2
SMILES	PKD1 kinase inh	PPC-1+TRAIL kill	FLuc inh counter	FLuc act counter	TRAIL sens C8	Wee1 degr inh
COC(=O)c1ccc(C(=O)Nc2ccc(C(C)C)cc2N)cc1	-2	27	-3	1	5	0
O=C(COC(=O)/C=C/c1ccccc1[N+](=O)[O-])Nc1ccc(S(=O)(=O)N2CCOCC2)cc1	.	.	.	.	7	.
O=C(NC(=S)Nc1ccc(CN2CCOCC2)cc1)c1ccc(-c2cccc(Cl)c2)o1	.	-2	.	.	19	1
CC(=O)C(=Cc1ccc(Cl)cc1)C(=O)c1ccccc1	.	.	.	.	36	.
N#CC1(c2ccc(NC(=O)c3ccccc3F)cc2)CCCC1	5	37	64*	0.4	44	0
O=C(NCc1ccccc1)c1cccc(NC(=O)C2CC2)c1	.	.	.	.	28	.
Nc1ccccc1C(=O)NCc1ccc(F)cc1	1	35	-1	1	-1	2
CCN(CC)C(=O)c1ccc(/C=C/c2c[nH]c3ccccc23)[n+](C)c1	-8	12	-5	1.1	3	-5
Cc1cc(C(=O)Cn2nc(C(=O)O)c3ccccc3c2=O)c(C)n1-c1ccccc1	-7	48	92*	0.1	76*	0
CCOc1cc(C)c(Cl)cc1S(=O)(=O)NCCOC	-4	23	-5	1	-5	9.5*
COC(=O)C1=C(C)N(c2ccc(OC)c(OC)c2)C(=O)/C1=C\c1ccco1	6	-1	-5	1.1	1	8.9*
O=C(CSc1nc2ccccc2[nH]1)Nc1ccc(F)c(F)c1	2	-7	-4	1	5	-2
COc1ccc(O[C@H]2C=C[C@@H](c3ccccc3)O[C@@H]2CO/N=C(\C)CCN2CCCCc3nc(C)c(C)cc32)cc1	-5	20	2	1	.	2
Clc1ccc(CSc2nnc(-c3ccc4c(c3)OCO4)o2)cc1	-4	19	-3	1	14	-3
Cc1cccc(C)c1-n1c(C)cc(/C=N\Nc2ccc([N+](=O)[O-])cn2)c1C	-5	23	2	1	8	2
CCOC(=O)/C(=C\c1cccnc1)C(=O)c1cc(C(C)=O)c(Nc2ccccc2)s1	-4	12	-5	1.1	94*	2
COc1ccc(CCCC(=O)N/N=C/c2cccc(OC)c2O)cc1C	-1	20	4	1	52*	-2
c1cnc2nc(-c3ccc4c(c3)OCO4)cn2c1	-7	26	55*	0.4	23	0
CC[C@@]1(C(=O)OC)N[C@H](CN(C)C(=O)COC)[C@@H]2C(=O)N(C)C(=O)[C@@H]21	.	.	.	.	-11	.
CN(C)/C=N/c1sc2c(c1C#N)CCCC2	2	22	8	0.9	-7	2
COc1ccc(C(=O)Nc2ccc(OCC(F)(F)C(F)F)c(C(F)(F)F)c2)cc1OC	0	6	-11	1.1	41	0
O=Nc1c(O)c2ccccc2c2ccccc12	.	.	.	.	92*	.
Cc1c(CCCC(=O)O)sc(N)c1C(=O)c1cccc(C(F)(F)F)c1	.	.	.	.	-1	.
Cc1cc(C(=O)N/N=C/c2sccc2C)no1	-5	10	-6	1.1	-13	3
COc1cc(CN2CCCC(CO)(Cc3cccc(Cl)c3)C2)cc2c1OCO2 (stereo not given)	0	8	1	1	17	0
C[C@H](CO)N1C[C@H](C)[C@@H](CN(C)C(=O)NC2CCCCC2)Oc2c(NS(=O)(=O)c3ccccc3)cccc2C1=O	.	.	.	.	50*	.
COc1ccc(-n2ccc(=O)c(C(=O)O)n2)c(OC)c1	.	.	.	.	-11	.
COc1ccc(-c2cc3nc4c(c(=O)n3[nH]2)CCC4)cc1	-2	23	52*	0.5	27	4
CC(C)(C)c1ccc(C(=O)Nc2cccc(S(=O)(=O)NC3=NCCC3)c2)cc1	.	.	.	.	86*	.
c1ccc(OCc2nc3ccccc3[nH]2)cc1	-9	24	34	0.7	14	8
